Bioassay records as filed in PubChem BioAssay.
The sample as a whole holds a higher share of hits than the screen did.
INS promoter act – TRM-6 insulin promoter activation; TRM-6 cells (human fetal islet line), insulin promoter eGFP reporter, imaging; plate-scaled: unstimulated 0, stimulated control 100; activation, % at 2 µM; hit rate 0.81% among 130,000; AID 1296;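 active = activation at 2 µM above a set limit, confirmed on inspection of the cell images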;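 also: share of cells whose green reporter signal exceeds an intensity cutoff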
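Assay system: TRM-6 human fetal islet cells, insulin promoter–eGFP reporter; Also added: 0.75 µM tamoxifen as reporter inducer; Schedule: 15 h tamoxifen pre-treatment, 48 h compound treatment at 37 °C; Signal: fixed-cell fluorescence microscopy, eGFP plus Hoechst; Read-out: percent activation from GFP-positive cell fraction; Control set: stimulated and unstimulated wells.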
Of the large screens only hits and unclear results are named; the others gave an inactive call.

CCN1C(=O)/C(=C\c2ccc3c(c2)OCO3)C(C(=O)OC)=C1C	none
O=C(CSc1ncc(-c2ccccc2)n1-c1ccccc1)NCc1ccco1	none
O=C(CSc1nnc(-c2ccco2)n1CC1CCCO1)NC1CCCC1 (centres undefined)	none
O=C(CSCc1cccc(Cl)c1)Nc1ccccc1-c1ccccc1	none
COc1ccc(Cc2n[nH]c(=S)o2)cc1	INS promoter act 478.6
COc1ccccc1N(C(C)=O)c1nc(C)cc(C)c1C#N	none
c1cncc(C(c2nnnn2C2CCCC2)N2CCN(Cc3ccc4c(c3)OCO4)CC2)c1 (centres undefined)	none
CCOC(=O)c1ccccc1NC(=O)CN(c1ccc(OCC)cc1)S(C)(=O)=O	INS promoter act 387
CC(OC(=O)c1cc2sccc2n1C)C(=O)NCCc1ccccc1 (centres undefined)	none
COc1ccc(Nc2nc(NC(C)(C)C)nc(N3CCCC3)n2)c(OC)c1	none
CCc1cc2c(-n3nc(C)cc3C)ncnc2s1	none
N/C(COc1ccccc1)=N\NS(=O)(=O)c1ccccc1	none
Cc1ccc(NC(=O)CCC(=O)OCC(F)(F)C(F)F)cc1	INS promoter act 81
CCN1C(=O)/C(=C\N2CCCc3ccccc32)SC1=S	none
CCOC(=O)CC(NC(=O)Cn1nnc(-c2ccccc2)n1)c1ccc(OC)cc1 (centres undefined)	none
Cc1cc(C)c(C)c(Oc2ncnc(N)c2[N+](=O)[O-])c1	none
CCCCOC(=O)CNc1n[nH]c(=S)[nH]c1=O	none
COc1ccc(-c2nnn(Cc3ccccc3F)n2)cc1	INS promoter act 521.4
Cc1ccc(Nc2ncnc3ccccc23)cc1	INS promoter act 421
O=S(=O)(NCCSc1ccccn1)c1ccc(Br)cc1	none
C#CC[N+](C)(C)C(C#Cc1ccccc1)CC=C (centres undefined)	none
Cc1cc(C(=O)CSc2nnc(-c3ccc(F)cc3)o2)c(C)n1CC1COc2ccccc2O1 (centres undefined)	none
Fc1ccc(-c2csc(N3CCSCC3)n2)cc1	none
COc1ccc(OC)c(C(=O)CSc2nnc(Cc3cccs3)n2CCc2ccccc2)c1	none
COc1ccc(/C=N/NC(=O)CCNc2n[nH]c(=O)[nH]c2=O)c(OC)c1	none
CC(C)(C)N(Cc1ccccc1)C(=O)COC(=O)Cn1cnc2ccccc2c1=O	none
Cc1cc(C)c(NC(=O)CSc2nnc(-c3ccncc3)n2Cc2ccco2)c(Cl)c1	none
Cc1ccccc1C(=O)Oc1cc(N)n(S(=O)(=O)c2ccccc2)n1	none
CCCCOCCCNC(=O)c1ccc([N+](=O)[O-])c(C)c1	none
CCCCCCC(=O)N/N=C1\CCCc2ccccc21	none
CC(=O)Nc1ccnc(-c2cccnc2)n1	INS promoter act 187
Cn1nc(C(=O)NCc2cccs2)c2ccccc2c1=O	INS promoter act 76
O=C(CSc1nnc(-c2ccncc2)n1-c1ccc(Cl)cc1)NCc1cccs1	none
O=C(Cn1c(=O)oc2ccccc21)c1ccccc1	none
CCSc1nnc(NC(=O)c2ccccn2)s1	none
C=CCn1c(SCC(=O)NCc2ccc3c(c2)OCO3)nnc1-c1cccnc1	none
CC(C)(CSc1nncn1N)NS(=O)(=O)c1ccc(Cl)cc1	none
CCOC(=O)C(NC(=O)c1ccc(OC)cc1)(OCC1(CC)COC1)C(F)(F)F (centres undefined)	none
COC(=O)c1c(NC(=O)CSc2nnnn2-c2ccccc2)sc2c1CCCC2	none
CC(=O)Nc1ccc(S(=O)(=O)NNC(=O)c2cccc(Cl)c2)cc1	none
CC(C)CN1C(=O)/C(=C/c2cccs2)NC1=S	INS promoter act 431.3
CC(=NCCCN(C)C)C1=C(O)c2ccccc2C1=O	none
CCCCN1C(=O)C2C(C(=O)Nc3cccc(OC)c3)C3C=CC2(O3)C1C(=O)NC1CCCCC1C (centres undefined)	none
O=C(O)CCC1=C2c3ccccc3CCN2C(=O)CC1	INS promoter act 450
CC(=O)c1ccc(NC(=O)NCc2ccc(F)cc2)cc1	INS promoter act 326.3
COc1ccc(OCC(=O)N2CCN(S(=O)(=O)c3ccccc3[N+](=O)[O-])CC2)cc1	none
Cn1nc(C(=O)NCc2ccccn2)c2ccccc2c1=O	none
Cc1ccc(-n2ncc3c(SCC(=O)NNC(=O)c4ccco4)ncnc32)cc1	none
O=C(COC(=O)/C(=C/c1cccs1)c1cccs1)NC(c1ccccc1)c1ccccc1	none
N#CC(C#N)=C1C=C2C=C(N3CCCCCC3)CCC2CC1 (centres undefined)	INS promoter act 222.6
CN(c1ccccc1)c1ccc(/C=N/NC(=O)CC#N)cc1	none
CN(C)S(=O)(=O)Nc1ccccc1C(N)=O	none
COc1cccc(/C(O)=C2/C(=O)C(=O)N(CCN3CCOCC3)C2c2cccnc2)c1 (centres undefined)	INS promoter act 531
O=C(c1ccc(COc2ccccc2Br)o1)N1CCN(c2ccccn2)CC1	none
COc1ccc(-c2[nH]ncc2C=O)cc1	none
CCn1cc(-c2cc(C(=O)O)c3ccccc3n2)cn1	none
CS(=O)(=O)N(CC(=O)NCc1ccco1)c1ccccc1Cl	none
COc1cc(S(=O)(=O)N2CCOCC2)cc(C(=O)c2nccn2C)c1OC	none
O=C(Nc1ccc(Cl)cn1)C1CCCN1S(=O)(=O)c1ccccc1 (centres undefined)	none
C=CCOc1ccc(CNc2ccc(NC(=O)CC(C)C)cc2)cc1OC	none
CC(c1ccccc1)N1C(=O)c2ccc(C(=O)NCc3ccco3)cc2C1=O (centres undefined)	INS promoter act 440.0
CCOc1cccc(N(C(=O)Cc2cccs2)C(C(=O)NC2CCCCC2)c2cccn2C)c1 (centres undefined)	none
CCc1nnc(NS(=O)(=O)c2ccc(NC(=O)c3cccc(Cl)c3)cc2)s1	none
COc1cc(OC)cc(C(=O)NCCNC(=O)c2ccco2)c1	none
CN1CC=C2C(C#N)=C(N)C(C#N)(C#N)[C@H](c3cccs3)[C@H]2C1	none
COc1cccc(NC(=O)CN(c2cccc(F)c2)S(C)(=O)=O)c1	INS promoter act 444
CN(C(=O)c1ccccc1OC1CCN(S(C)(=O)=O)CC1)C1CCOC1 (centres undefined)	none
Cc1nnc(NC(=O)c2ccc(C)c(S(=O)(=O)N3CCCCCC3)c2)s1	none
O=C(Nc1nc2ccccc2s1)C1=NN(c2ccccc2)C(=O)CC1	none
CC(C)Cn1c(NCCO)nc2ccccc21	none
COc1ccc(-c2nc(O)c3cnccn23)cc1	none
Cc1cc(C(=O)COC(=O)CCc2nc3ccccc3s2)c(C)n1C	INS promoter act 77.8
CC(C)(C)NC(=O)NC(=O)COC(=O)CNS(=O)(=O)c1ccc(Br)cc1Cl	none
CCC(c1nnnn1C1CCCC1)N1CCN(c2cccc(OC)c2)CC1 (centres undefined)	none
CC(C)NC(=O)CCCc1c[nH]c2ccccc12	none
Cc1cc(C(=O)CSc2nnc(-c3cccnc3)n2-c2ccccc2F)c(C)n1CC1CCCO1 (centres undefined)	INS promoter act 91
O=C(COC(=O)c1ccccn1)NC1CCCCC1	none
